Source: ChEMBL document CHEMBL2086236, “Discovery of pyrrolo[3,2-c]quinoline-4-one derivatives as novel hedgehog signaling inhibitors” (Bioorg Med Chem, 2012)

Legend:
[1] = Clearance in mouse hepatic microsomes by LC-MS/MS analysis; type: ADME, Microsome; conditions: liver microsomes, read-out: CLH
Outline: (§1)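 Liver microsomes (0.2 mg protein/mL) were incubated with 1 µmol/L test compound in 50 mmol/L potassium phosphate, pH 7.4. The reaction was started with an NADPH-generating system (MgCl₂, glucose-6-phosphate, β-NADP+, G6P dehydrogenase) added at 20% of the reaction volume. Clearance was reported in µL/min/mg.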

Sonic hedgehog protein = Sonic hedgehog protein (Mus musculus, UniProt Q62226); experiment: Inhibition of recombinant mouse Shh expressed in […] assessed as inhibition of Gli1 expression after 48 hrs by luciferase reporter gene assay; type: cell-based, NIH/3T3
Sequence of Sonic hedgehog protein (Q62226 25-198 limits assumed): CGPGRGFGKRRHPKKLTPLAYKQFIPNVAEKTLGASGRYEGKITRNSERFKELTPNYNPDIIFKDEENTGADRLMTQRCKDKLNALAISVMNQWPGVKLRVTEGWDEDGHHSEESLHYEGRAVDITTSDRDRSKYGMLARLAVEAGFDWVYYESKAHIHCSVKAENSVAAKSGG
Outline: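 NIH3T3 cells stably carrying a Gli-luciferase reporter (kept in DMEM/10% FBS, 500 µg/mL G418) were seeded on collagen-coated plates overnight. Compounds (final 0.03–1000 nM, n = 4 wells) were added with recombinant mouse Shh-N at final 1 µg/mL in 5.8% FBS, then incubated 48 h. Controls were 0.1% DMSO ± Shh-N (n = 10). Read-out was luciferase luminescence; IC50 is the mean of four measurements.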

[2] = Clearance in human hepatic microsomes by LC-MS/MS analysis; type: ADME, Microsome; conditions: liver microsomes, read-out: CLH; outline: as §1
[3] = molecular target: Voltage-gated inwardly rectifying potassium channel KCNH2 (Homo sapiens, UniProt Q12809); experiment: inhibition of human ERG
Sequence of Voltage-gated inwardly rectifying potassium channel KCNH2 (Q12809 whole entry): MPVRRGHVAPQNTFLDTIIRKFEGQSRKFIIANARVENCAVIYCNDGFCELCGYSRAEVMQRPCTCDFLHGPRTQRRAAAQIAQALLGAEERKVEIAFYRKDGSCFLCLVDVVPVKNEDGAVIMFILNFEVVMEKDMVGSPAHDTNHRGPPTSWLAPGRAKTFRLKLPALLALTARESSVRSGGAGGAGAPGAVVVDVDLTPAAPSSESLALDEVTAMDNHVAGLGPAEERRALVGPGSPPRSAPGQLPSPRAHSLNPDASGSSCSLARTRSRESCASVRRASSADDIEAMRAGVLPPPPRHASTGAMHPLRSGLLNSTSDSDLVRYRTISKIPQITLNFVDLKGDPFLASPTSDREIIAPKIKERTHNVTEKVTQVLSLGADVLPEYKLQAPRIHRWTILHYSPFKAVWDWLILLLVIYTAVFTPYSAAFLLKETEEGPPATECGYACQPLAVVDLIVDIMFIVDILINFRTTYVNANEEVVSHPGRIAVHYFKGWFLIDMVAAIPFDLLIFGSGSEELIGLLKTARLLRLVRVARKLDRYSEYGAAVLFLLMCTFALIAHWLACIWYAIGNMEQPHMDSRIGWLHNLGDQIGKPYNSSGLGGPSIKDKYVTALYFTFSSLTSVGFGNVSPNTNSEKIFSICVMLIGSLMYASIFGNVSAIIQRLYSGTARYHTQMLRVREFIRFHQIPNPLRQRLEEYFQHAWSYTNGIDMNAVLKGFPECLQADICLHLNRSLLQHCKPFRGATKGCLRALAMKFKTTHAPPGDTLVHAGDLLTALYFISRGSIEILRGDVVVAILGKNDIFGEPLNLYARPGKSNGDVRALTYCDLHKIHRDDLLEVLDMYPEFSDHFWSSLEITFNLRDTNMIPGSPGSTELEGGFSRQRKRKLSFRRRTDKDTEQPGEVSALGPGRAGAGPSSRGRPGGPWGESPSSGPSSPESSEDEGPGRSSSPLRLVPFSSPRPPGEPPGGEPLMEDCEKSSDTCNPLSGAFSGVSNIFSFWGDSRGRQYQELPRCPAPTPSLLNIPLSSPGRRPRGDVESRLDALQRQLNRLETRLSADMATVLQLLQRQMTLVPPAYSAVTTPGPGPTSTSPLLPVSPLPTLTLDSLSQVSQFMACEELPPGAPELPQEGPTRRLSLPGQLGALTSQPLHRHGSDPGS

[4] = Antitumor activity against Ptch+/- p53-/- double-mutant mouse medulloblastoma allograft model assessed as tumor growth rate at 6.25 mg/kg, po bid for 2 weeks measured up to 21 days relative to control; type: functional, Medulloblastoma cell
Outline: (§2)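 Nude mice carrying subcutaneous Ptch+/- p53-/- medulloblastoma allografts (passaged in vivo) were dosed orally twice daily for 2 weeks, suspended in 0.5% methylcellulose, vs vehicle, once tumors reached an average of 150–250 mm³. Tumors were measured by caliper, with V = (a × b²)/2. T/C% = mean treated (Vend−Vstart)/control (Vend−Vstart) × 100. Body weight was followed. Points are mean SD of duplicates; 1-tailed Dunnett's test vs controls.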

Mus musculus [5] = experiment: Toxicity against Ptch+/- p53-/- double-mutant mouse medulloblastoma allograft model assessed as body weight loss at 6.25 mg/kg, po bid for 2 weeks; type: organism-based; parameters: dose 6.25 mg/kg, route oral; conditions: in vivo, 336 h; outline: as §2
[6] = Binding affinity to human Smo expressed in 293T cells after 1 hr by fluorescence analysis; type: cell-based
Outline: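 293T cells were transiently transfected overnight with HA-tagged human Smo, then plated at 6×10⁴ cells/well. Compounds (final 0.03–1000 nM) were incubated 1 h with 2 nM BODIPY-cyclopamine, n = 3 wells per concentration. Media or excess unlabelled cyclopamine set the 0%/100% inhibition controls (n = 5). Cell fluorescence was read by flow cytometry after Versene detachment.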

Mus musculus [7] = experiment: In vivo inhibition of Shh signalling in mouse xenografted with PAN-04 cells assessed as Gli1 expression at 25 mg/kg, po bid measured after 24 hrs post first dose relative to control; values are per cent of control; conditions: PAN-04, po

| SMILES | microsomal CLint [1] | IC50 (Sonic hedgehog protein) | microsomal CLint [2] | IC50 [6] | inhibition (INH) [3] | Activity [4] | Activity (Mus musculus [5]) | level, % of control at 25 mg/kg (Mus musculus [7]) |
| --- | --- | --- | --- | --- | --- | --- | --- | --- |
| CCC(=O)Cn1c(=O)c2c(OC)c(C(=O)NC3CCN(CCO)CC3)n(C)c2c2ccccc21 | < 1 µL/min/mg | > 100 nM | 3 µL/min/mg |  |  |  |  |  |
| COc1c(C(=O)NCCN2CCCC2)sc2c1c(=O)n(CC(=O)c1ccccc1)c1ccccc21 |  | 5.1 nM |  |  |  |  |  |  |
| COc1c(C(=O)NCCN2CCCC2)oc2c1c(=O)n(CC(=O)c1ccccc1)c1ccccc21 |  | > 1000 nM |  |  |  |  |  |  |
| CCOc1c(C(=O)NCCN2CCCC2)n(C)c2c1c(=O)n(CC(=O)c1ccccc1)c1ccccc21 | 155 µL/min/mg | 7 nM | 26 µL/min/mg |  |  |  |  |  |
| COc1c(C(=O)NCCN2CCCCC2)n(C)c2c1c(=O)n(CC(=O)c1ccccc1)c1ccccc21 | 192 µL/min/mg | 9.6 nM | 30 µL/min/mg |  |  |  |  |  |
| COc1c(C(=O)NC2CCNCC2)n(C)c2c1c(=O)n(CC(=O)c1ccccc1)c1ccccc21 | 10 µL/min/mg | 21 nM | 2 µL/min/mg |  |  |  |  |  |
| COc1c(C(=O)NC2CCN(CCO)CC2)n(C)c2c1c(=O)n(CC(=O)c1ccccc1)c1ccccc21 | 9 µL/min/mg | 6.6 nM | 6 µL/min/mg |  | Active |  |  |  |

Continued by falling IC50 (Sonic hedgehog protein), values first:

| microsomal CLint [1] | IC50 (Sonic hedgehog protein) | microsomal CLint [2] | IC50 [6] | SMILES | inhibition (INH) [3] | Activity [4] | Activity (Mus musculus [5]) | level, % of control at 25 mg/kg (Mus musculus [7]) |
| --- | --- | --- | --- | --- | --- | --- | --- | --- |
| 48 µL/min/mg | 150 nM | 72 µL/min/mg |  | COc1c(C(=O)NC2CCN(CCO)CC2)n(C)c2c1c(=O)n(CCc1ccccc1)c1ccccc21 |  |  |  |  |
| 237 µL/min/mg | 22 nM | 73 µL/min/mg |  | COc1c(C(=O)NCCN2CCOCC2)n(C)c2c1c(=O)n(CC(=O)c1ccccc1)c1ccccc21 |  |  |  |  |
| 11 µL/min/mg | 4.6 nM | < 1 µL/min/mg | 41 nM | COc1c(C(=O)NC2CCN(C(=O)CO)CC2)n(C)c2c1c(=O)n(CC(=O)c1ccccc1)c1ccccc21 | Not Active | 3% | Non-toxic | 5% |
| 95 µL/min/mg | 2.9 nM | 14 µL/min/mg |  | COc1c(C(=O)NCCN2CCCC2)n(C)c2c1c(=O)n(CC(=O)c1ccccc1)c1ccccc21 |  |  |  |  |
